Experiments:
[1] = molecular target: Glutamate receptor ionotropic, AMPA (Rattus norvegicus, UniProt P19490+P19491+P19492+P19493); test: Binding affinity for AMPA receptor using [3H]AMPA; type: protein-complex assay
How it was run: (§1)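 Radioligand displacement using [3H]AMPA (AMPA), [3H]KA (kainate) or [3H]CPP (NMDA) on membrane preparations. Mean ± SEM of at least three independent results; one value estimated. Low-solubility compounds tested only at 200 μM.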

[2] = species: Rattus norvegicus; test: Excitatory activity in the rat cortical slice model.; type: functional, organism-based
How it was run: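 Rat cortical slice depolarizations evoked by excitatory amino acids; agonists applied 90 s at each concentration, with receptor selectivity checked using NBQX (AMPA) or CPP (NMDA). Poorly soluble compounds tested up to 200 μM.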

[3] = molecular target: Glutamate NMDA receptor; test: Displacement of [3H]CPP from NMDA receptor; type: protein-complex assay, Rattus norvegicus; how it was run: as §1
[4] = molecular target: Glutamate receptor ionotropic, kainate; test: Binding affinity for Ionotropic glutamate receptor kainate by [3H]-kainic acid displacement; type: protein-complex assay, Rattus norvegicus; how it was run: as §1
[5] = molecular target: Metabotropic glutamate receptor 5 (Homo sapiens) (UniProt P41594); test: Antagonist activity against mGlu 5a receptor in chinese hamster ovary cells using secondary messanger assay determined; type: functional, cell-based; conditions: Cricetulus griseus
How it was run: (§2)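 Cloned mGluRs measured with second-messenger assays; group I (mGlu1α, mGlu5α), mGlu2 and mGlu4α tested. Compounds tested for agonist and antagonist activity at 1 mM unless otherwise stated. Mean ± SEM of at least two independent results; some values estimated from partial concentration–response curves.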

[6] = molecular target: Metabotropic glutamate receptor 1 (Homo sapiens) (UniProt Q13255); test: Antagonist activity against mGlu1-alpha receptor in chinese hamster ovary cells using secondary messanger assay determined; type: functional, cell-based; conditions: Cricetulus griseus; how it was run: as §2
[7] = molecular target: Metabotropic glutamate receptor 4 (Homo sapiens) (UniProt Q14833); test: Antagonist activity against mGlu 4a receptor in chinese hamster ovary cells using secondary messanger assay determined; type: functional, cell-based; conditions: Cricetulus griseus; how it was run: as §2
[8] = molecular target: Metabotropic glutamate receptor 2 (Homo sapiens) (UniProt Q14416); test: Antagonist activity against mGlu 2 receptor in chinese hamster ovary cells using secondary messanger assay determined; type: functional, cell-based; conditions: Cricetulus griseus; how it was run: as §2
Sequence of Metabotropic glutamate receptor 2 (Homo sapiens) (Q14416 19-872 limits assumed): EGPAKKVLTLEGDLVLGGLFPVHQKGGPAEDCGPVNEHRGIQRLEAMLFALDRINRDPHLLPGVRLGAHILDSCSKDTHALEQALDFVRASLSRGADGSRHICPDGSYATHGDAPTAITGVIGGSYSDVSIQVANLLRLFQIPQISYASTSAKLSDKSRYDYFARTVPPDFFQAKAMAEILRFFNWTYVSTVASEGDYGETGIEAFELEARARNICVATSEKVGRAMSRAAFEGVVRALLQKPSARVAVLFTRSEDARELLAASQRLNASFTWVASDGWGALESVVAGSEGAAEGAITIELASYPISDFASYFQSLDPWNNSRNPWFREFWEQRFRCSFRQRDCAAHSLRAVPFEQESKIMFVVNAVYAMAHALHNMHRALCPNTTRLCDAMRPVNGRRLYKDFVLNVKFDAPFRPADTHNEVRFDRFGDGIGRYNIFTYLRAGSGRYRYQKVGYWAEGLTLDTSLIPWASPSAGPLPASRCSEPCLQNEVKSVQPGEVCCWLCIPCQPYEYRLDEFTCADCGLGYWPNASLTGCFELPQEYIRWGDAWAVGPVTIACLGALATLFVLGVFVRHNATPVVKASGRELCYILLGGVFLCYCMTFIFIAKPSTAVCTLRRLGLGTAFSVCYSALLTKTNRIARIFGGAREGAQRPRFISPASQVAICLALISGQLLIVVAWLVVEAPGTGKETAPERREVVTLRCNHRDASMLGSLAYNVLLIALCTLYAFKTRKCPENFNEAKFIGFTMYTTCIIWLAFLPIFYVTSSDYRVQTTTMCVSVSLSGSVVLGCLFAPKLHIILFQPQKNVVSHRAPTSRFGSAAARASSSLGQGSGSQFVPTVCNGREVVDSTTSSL

Sequence of Metabotropic glutamate receptor 1 (Homo sapiens) (Q13255 19-1194 limits assumed): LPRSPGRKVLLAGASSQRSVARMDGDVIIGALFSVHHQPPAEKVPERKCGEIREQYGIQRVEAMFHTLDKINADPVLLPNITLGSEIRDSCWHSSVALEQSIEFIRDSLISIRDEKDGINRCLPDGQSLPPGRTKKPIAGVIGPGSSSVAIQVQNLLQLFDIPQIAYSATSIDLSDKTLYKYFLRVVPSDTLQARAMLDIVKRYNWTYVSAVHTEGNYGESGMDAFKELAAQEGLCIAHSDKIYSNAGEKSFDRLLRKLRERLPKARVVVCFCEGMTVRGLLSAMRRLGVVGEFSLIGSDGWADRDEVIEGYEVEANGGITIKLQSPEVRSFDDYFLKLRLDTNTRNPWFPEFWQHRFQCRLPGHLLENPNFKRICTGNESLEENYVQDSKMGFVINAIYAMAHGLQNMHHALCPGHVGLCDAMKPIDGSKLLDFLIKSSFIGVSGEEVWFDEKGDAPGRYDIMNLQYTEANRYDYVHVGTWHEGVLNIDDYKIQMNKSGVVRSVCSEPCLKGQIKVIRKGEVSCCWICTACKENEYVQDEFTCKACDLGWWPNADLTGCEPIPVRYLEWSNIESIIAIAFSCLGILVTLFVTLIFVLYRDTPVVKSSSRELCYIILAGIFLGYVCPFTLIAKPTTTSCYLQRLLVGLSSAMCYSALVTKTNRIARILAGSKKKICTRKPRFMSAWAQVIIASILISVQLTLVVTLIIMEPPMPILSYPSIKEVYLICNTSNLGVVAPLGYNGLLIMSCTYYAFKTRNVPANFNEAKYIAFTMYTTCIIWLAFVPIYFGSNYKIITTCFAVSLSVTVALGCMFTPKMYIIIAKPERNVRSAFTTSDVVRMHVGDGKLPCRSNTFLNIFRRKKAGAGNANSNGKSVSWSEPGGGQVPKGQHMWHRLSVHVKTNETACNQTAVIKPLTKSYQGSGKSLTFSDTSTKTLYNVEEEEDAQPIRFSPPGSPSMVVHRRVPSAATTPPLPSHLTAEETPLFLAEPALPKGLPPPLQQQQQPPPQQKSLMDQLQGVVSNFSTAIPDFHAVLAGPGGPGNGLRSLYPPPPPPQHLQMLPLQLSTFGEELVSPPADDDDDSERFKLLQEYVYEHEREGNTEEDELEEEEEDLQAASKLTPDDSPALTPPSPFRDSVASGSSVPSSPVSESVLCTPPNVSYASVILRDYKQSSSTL
Sequence of Metabotropic glutamate receptor 5 (Homo sapiens) (P41594 21-1212 limits assumed): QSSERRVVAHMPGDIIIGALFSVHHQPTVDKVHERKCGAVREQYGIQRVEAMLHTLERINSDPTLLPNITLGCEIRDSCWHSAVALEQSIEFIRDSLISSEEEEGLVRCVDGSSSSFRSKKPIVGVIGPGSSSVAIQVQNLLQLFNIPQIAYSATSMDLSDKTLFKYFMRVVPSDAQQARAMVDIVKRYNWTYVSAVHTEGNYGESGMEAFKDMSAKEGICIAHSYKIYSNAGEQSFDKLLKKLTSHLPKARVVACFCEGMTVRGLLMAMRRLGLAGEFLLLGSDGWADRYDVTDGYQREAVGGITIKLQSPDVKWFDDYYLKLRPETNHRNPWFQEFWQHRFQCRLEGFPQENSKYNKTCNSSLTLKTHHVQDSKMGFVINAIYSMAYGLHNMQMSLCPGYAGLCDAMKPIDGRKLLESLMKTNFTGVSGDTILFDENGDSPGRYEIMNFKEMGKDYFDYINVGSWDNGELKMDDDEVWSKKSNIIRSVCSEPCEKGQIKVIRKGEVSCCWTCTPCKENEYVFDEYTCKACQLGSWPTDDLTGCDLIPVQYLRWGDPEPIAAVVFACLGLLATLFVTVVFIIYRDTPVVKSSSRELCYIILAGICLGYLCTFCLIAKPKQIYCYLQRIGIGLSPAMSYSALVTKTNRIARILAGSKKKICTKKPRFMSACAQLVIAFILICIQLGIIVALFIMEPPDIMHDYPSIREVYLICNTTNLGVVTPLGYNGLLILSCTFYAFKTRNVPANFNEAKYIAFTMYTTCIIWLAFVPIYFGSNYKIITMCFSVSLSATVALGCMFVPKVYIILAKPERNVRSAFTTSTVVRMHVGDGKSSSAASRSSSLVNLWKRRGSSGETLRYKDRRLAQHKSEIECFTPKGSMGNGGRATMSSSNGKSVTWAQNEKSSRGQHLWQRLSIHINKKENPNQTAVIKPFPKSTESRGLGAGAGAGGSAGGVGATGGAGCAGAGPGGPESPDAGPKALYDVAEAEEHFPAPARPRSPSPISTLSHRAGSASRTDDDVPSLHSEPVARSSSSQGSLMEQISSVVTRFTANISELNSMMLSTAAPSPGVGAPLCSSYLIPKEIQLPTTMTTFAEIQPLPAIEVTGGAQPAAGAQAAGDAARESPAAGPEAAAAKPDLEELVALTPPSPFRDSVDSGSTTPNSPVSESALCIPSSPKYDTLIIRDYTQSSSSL
Sequence of Metabotropic glutamate receptor 4 (Homo sapiens) (Q14833 whole entry): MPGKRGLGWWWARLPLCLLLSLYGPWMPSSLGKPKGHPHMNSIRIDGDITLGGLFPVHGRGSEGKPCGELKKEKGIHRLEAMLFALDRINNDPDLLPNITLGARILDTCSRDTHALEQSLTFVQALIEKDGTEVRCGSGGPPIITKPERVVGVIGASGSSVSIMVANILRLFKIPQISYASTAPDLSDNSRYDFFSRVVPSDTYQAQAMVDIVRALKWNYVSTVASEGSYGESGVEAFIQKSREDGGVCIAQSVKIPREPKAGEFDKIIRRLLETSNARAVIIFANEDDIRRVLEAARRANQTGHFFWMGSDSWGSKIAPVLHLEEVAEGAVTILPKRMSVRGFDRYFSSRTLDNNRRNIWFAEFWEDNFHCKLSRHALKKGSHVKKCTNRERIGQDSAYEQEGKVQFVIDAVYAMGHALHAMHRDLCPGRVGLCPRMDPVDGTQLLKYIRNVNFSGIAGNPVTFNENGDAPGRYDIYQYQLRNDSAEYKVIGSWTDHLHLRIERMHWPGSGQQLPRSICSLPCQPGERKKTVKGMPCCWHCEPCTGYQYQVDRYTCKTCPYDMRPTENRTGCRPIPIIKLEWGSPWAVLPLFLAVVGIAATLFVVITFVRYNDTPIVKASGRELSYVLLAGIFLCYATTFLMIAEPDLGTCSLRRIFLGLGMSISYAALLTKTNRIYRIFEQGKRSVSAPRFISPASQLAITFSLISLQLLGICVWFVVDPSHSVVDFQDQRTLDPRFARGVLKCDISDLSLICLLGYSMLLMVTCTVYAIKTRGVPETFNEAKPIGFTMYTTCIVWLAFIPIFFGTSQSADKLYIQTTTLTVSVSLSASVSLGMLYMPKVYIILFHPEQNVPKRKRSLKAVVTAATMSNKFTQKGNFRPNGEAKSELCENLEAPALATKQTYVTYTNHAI

In the case of `N[C@H](Cc1onc(O)c1-c1ccccc1)C(=O)O`, the IC50 [1] is reported as > 100 µM, the EC50 [2] is reported as > 1000 µM and the IC50 [3] is reported as 31 µM. For the same compound, the IC50 [4] was > 100 µM.

With `CCCCCc1c(O)noc1CC(N)C(=O)O` (stereo not drawn) the IC50 [1] was 11 µM, the EC50 [2] was 630 µM and the IC50 [3] was > 100 µM. The IC50 [4] was > 100 µM.

In the case of `N[C@@H](Cc1cc(=O)[nH]o1)C(=O)O`, the IC50 [1] is reported as 0.8 µM, the EC50 [2] is reported as 330 µM and the IC50 [3] is reported as > 100 µM. For the same compound, the IC50 [4] was > 100 µM.

With `CCCCc1c(C[C@H](N)C(=O)O)o[nH]c1=O` the IC50 [1] was 0.48 µM, the IC50 [3] was > 100 µM and the IC50 [4] was > 100 µM.

For `CCCCCCCc1c(O)noc1CC(N)C(=O)O` (stereo not drawn), the IC50 [1] was > 100 µM, the EC50 [2] was > 500 µM and the IC50 [3] was > 100 µM. For the same compound, the IC50 [4] was > 100 µM.

With `N[C@@H](Cc1onc(O)c1-c1ccccc1)C(=O)O` the IC50 [1] was 23 µM, the EC50 [2] was 395 µM and the IC50 [3] was > 100 µM. The IC50 [4] was > 100 µM.

For `CCCCCCc1c(O)noc1C[C@@H](N)C(=O)O`, the IC50 [1] was > 100 µM, the EC50 [2] was > 1000 µM and the IC50 [3] was > 100 µM. For the same compound, the IC50 [4] was > 100 µM.

Work on `Cc1c(O)noc1CC(N)C(=O)O` (stereo not drawn) yielded an IC50 [1] of 0.32 µM and an EC50 [2] of 18 µM.

For `CCCCCCc1c(O)noc1C[C@H](N)C(=O)O`, the Kb [5] was 61 µM, the IC50 [1] was > 100 µM and the EC50 [2] was > 1000 µM. The IC50 [3] was > 100 µM, the IC50 [4] was > 100 µM and the Kb [6] was 30 µM.

`CCCCc1c(O)noc1C[C@H](N)C(=O)O` showed a Kb [5] of 97 µM.

For `CCCCCCc1c(O)noc1CC(N)C(=O)O` (stereo not drawn), the IC50 [1] was > 100 µM, the EC50 [2] was > 1000 µM and the IC50 [3] was > 100 µM. For the same compound, the IC50 [4] was > 100 µM.

For `CCCCCCCCc1c(O)noc1CC(N)C(=O)O` (stereo not drawn), the Kb [7] was > 100 µM, the EC50 [2] was > 500 µM and the Kb [8] was > 100 µM. For the same compound, the Kb [6] was > 100 µM.

`NC(Cc1onc(O)c1-c1ccccc1)C(=O)O` (stereo not drawn) was tested, and the IC50 [1] was 39 µM, the EC50 [2] was 590 µM and the IC50 [3] was > 100 µM. The IC50 [4] was > 100 µM.

Reference: ChEMBL document CHEMBL1134383, “Synthesis and pharmacology of 3-isoxazolol amino acids as selective antagonists at group I metabotropic glutamic acid receptors” (J Med Chem, 2001)
